# Source: ChEMBL document CHEMBL1157754, “Polyketides from the ascomycete fungus Leptosphaeria sp” (J Nat Prod, 2010)
# What was measured:
# Assay type in all cases: functional, organism-based
# Microdochium nivale = test: Antifungal activity against Fusarium nivale CGMCC 3.4600 after 48 hrs by Alamar blue assay; conditions: CGMCC 3.4600, 48 h
# How it was run: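 Plant-pathogen broth microdilution per NCCLS, in triplicate. F. nivale was grown on PDA, then in broth at 28 °C for 48 h, and suspended at 10^4 hyphae/mL in PDB. Serial dilutions were made from a 4 mg/mL DMSO stock. Alamar blue was the indicator and carbendazim the positive control. After incubation at 28 °C for 48 h, fluorescence was read at 544/590 nm, and IC50 was derived from the inhibition-concentration plot.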
# Pyricularia oryzae = test: Antifungal activity against Pyricularia oryzae CGMCC 3.3283 after 48 hrs by Alamar blue assay; conditions: CGMCC 3.3283, 48 h
# How it was run: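 Broth microdilution per NCCLS recommendations, in triplicate. Strain grown on PDA, then in broth at 28 °C for 48 h. Final suspension 10^4 hyphae/mL in PDB. Samples from 4 mg/mL DMSO stock, serially diluted. Alamar blue added as indicator; incubated 28 °C for 48 h. Fluorescence read at Ex/Em 544/590 nm. Inhibition plotted against concentration to give IC50.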
# Aspergillus flavus = test: Antifungal activity against Aspergillus flavus CGMCC 3.0951 after 48 hrs by Alamar blue assay; conditions: CGMCC 3.0951, 48 h
Structure (SMILES),IC50 (Microdochium nivale),IC50 (Pyricularia oryzae),IC50 (Aspergillus flavus)
C[C@@H]1CC(=O)c2c(coc2-c2c(O)cccc2O)[C@@H]1O [LEPTOSPHAERIN A],> 150 µM,> 150 µM,> 150 µM
Cc1cc(CO)c2c(=O)c3c(O)cc(O)cc3oc2c1 [LEPTOSPHAERIN E],> 150 µM,> 150 µM,> 150 µM
C[C@@H]1[C@H](O)[C@@H](C)/C=C/C=C/C=C/C=C/C=C/C=C/C=C/[C@H](O[C@@H]2O[C@H](C)[C@@H](O)[C@H](N)[C@@H]2O)C[C@@H]2O[C@](O)(C[C@@H](O)C[C@@H](O)[C@H](O)CC[C@@H](O)C[C@@H](O)CC(=O)O[C@H]1C)C[C@H](O)[C@H]2C(=O)O [AMPHOTERICIN B],–,–,3.3 µM
CC1=C[C@H](O)[C@@]2(Oc3cccc(O)c3C2=O)[C@H](C)C1=O [LEPTOSPHAERIN C],144 µM,80.3 µM,81.4 µM
Cc1cc(O)c2c(c1O)COc1cccc(O)c1C2=O [LEPTOSPHAERIN D],12.5 µM,18.1 µM,> 150 µM
C[C@@H]1CC(O)=C2C(=O)c3c(O)cccc3O[C@]2(C)[C@H]1O [LEPTOSPHAERIN G],> 150 µM,> 150 µM,14.8 µM
COC(=O)Nc1nc2ccccc2[nH]1 [CARBENDAZIM],2.6 µM,5 µM,–
C[C@@H]1C[C@H](O)[C@H]2C(=O)c3c(O)cccc3O[C@]2(C)[C@H]1O [LEPTOSPHAERIN F],> 150 µM,> 150 µM,> 150 µM
C[C@@H]1CC(=O)c2c(coc2-c2c(O)cccc2O)[C@H]1O [LEPTOSPHAERIN B],> 150 µM,> 150 µM,> 150 µM
